Test results published in ChEMBL document CHEMBL1212894, “Non-peptide macrocyclic histone deacetylase inhibitors derived from tricyclic ketolide skeleton” (J Med Chem, 2010).
Values after ≈ are worked out from the molar mass of the structure shown. Active and inactive are the calls of the source. The rule behind the calls is not given here.

Legend:
[1] = test system: Plasmodium falciparum; test: Antimalarial activity against Plasmodium falciparum D6 after 72 hrs by alamar blue assay; assay type: functional, organism-based; conditions: D6, 72 h
[2] = molecular target: T1, Histone deacetylase 8 (Homo sapiens, UniProt Q9BY41); test: Inhibition of HDAC8
T1 sequence (Q9BY41 whole entry): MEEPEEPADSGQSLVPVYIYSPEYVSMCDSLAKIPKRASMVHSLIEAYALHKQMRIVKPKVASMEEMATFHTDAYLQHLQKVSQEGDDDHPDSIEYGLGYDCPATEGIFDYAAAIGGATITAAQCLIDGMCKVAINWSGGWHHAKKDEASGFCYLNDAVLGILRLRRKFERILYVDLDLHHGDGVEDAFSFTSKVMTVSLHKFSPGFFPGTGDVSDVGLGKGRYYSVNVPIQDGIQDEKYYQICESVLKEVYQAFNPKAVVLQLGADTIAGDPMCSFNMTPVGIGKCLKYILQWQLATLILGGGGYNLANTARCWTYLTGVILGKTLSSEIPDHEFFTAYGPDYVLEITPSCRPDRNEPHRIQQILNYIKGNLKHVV

[3] = Selectivity index, ratio of IC50 for african green monkey (Cercopithecus aethiops) Vero cells to IC50 for Plasmodium falciparum D6
[4] = test system: Leishmania donovani; test: Antileishmanial activity against Leishmania donovani promastigotes after 72 hrs by alamar blue assay; assay type: functional, organism-based
[5] = test system: MCF7; test: Antiproliferative activity against human MCF7 cells after 72 hrs by MTS assay; assay type: functional
Method in brief: (§1)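 Cells kept at 37 °C, 5% CO₂ in recommended media; seeded in 96-well plates the day before, grown at least 24 h, then dosed 72 h with compounds diluted from 1000X DMSO stocks to give 0.1% DMSO final. MTS reagent added for 2 h; absorbance read at 490 nm; EC50 is concentration giving 50% loss of viability.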

[6] = test system: A549; test: Antiproliferative activity against human A549 cells after 72 hrs by MTS assay; assay type: functional; method in brief: as §1
[7] = Antiproliferative activity against human Hs1.Lu cells after 72 hrs by MTS assay; assay type: cell-based
[8] = Selectivity index, ratio of IC50 for african green monkey (Cercopithecus aethiops) Vero cells to IC50 for Plasmodium falciparum W2
[9] = test system: Plasmodium falciparum; test: Antimalarial activity against Plasmodium falciparum W2 after 72 hrs by alamar blue assay; assay type: functional, organism-based; conditions: W2, 72 h
[10] = molecular target: Histone deacetylase; test: Inhibition of HDAC in human HeLa cell nuclear extracts; assay type: protein assay
[11] = molecular target: T2, Protein deacetylase HDAC6 (Homo sapiens, UniProt Q9UBN7); test: Inhibition of HDAC6
T2 sequence (Q9UBN7 whole entry): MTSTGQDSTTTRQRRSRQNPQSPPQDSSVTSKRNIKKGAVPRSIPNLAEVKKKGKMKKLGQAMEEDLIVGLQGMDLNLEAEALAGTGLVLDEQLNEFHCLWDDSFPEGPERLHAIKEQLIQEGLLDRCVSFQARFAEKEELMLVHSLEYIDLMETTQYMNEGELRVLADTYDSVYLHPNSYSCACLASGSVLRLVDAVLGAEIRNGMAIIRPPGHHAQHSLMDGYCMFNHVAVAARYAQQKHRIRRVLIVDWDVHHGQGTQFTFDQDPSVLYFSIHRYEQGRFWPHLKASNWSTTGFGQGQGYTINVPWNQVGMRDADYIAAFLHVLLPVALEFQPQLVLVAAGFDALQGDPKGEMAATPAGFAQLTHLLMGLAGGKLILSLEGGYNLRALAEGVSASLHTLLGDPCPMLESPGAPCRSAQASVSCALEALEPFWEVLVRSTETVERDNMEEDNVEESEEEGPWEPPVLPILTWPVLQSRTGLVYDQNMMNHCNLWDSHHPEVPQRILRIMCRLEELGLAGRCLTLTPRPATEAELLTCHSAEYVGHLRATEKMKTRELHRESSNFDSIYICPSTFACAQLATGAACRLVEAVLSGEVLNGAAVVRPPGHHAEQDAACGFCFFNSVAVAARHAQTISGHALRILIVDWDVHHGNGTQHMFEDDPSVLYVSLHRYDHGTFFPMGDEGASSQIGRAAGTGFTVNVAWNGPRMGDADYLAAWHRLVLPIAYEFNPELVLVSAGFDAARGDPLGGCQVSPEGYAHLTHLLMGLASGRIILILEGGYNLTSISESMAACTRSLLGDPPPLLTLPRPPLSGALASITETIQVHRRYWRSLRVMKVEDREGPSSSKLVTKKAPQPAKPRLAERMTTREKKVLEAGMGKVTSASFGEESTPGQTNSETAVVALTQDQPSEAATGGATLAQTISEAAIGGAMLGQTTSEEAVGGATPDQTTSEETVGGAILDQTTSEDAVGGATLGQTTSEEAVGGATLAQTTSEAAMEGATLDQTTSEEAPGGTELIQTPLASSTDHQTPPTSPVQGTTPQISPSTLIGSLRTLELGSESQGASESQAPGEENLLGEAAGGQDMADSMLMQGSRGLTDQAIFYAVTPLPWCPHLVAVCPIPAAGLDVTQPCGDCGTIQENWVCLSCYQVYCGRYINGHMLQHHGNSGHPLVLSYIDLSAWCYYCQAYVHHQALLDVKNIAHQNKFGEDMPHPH

[12] = molecular target: T3, Histone deacetylase (Plasmodium falciparum, UniProt Q9XYC7); test: Inhibition of Plasmodium falciparum HDAC1
T3 sequence (Q9XYC7 whole entry): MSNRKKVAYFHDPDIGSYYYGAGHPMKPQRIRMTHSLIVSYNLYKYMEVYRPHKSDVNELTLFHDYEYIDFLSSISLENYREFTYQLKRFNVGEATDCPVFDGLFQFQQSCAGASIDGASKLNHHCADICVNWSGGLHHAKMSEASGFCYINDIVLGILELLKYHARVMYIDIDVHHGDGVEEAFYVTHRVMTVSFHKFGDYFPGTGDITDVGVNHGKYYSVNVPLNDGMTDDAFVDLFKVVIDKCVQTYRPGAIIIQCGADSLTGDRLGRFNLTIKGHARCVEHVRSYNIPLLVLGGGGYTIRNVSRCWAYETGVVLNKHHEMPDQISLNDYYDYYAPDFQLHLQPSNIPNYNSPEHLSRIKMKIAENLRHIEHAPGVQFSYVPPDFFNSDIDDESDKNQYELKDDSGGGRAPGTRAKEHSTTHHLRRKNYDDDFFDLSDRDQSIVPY

[13] = test system: DU-145; test: Antiproliferative activity against human DU145 cells after 72 hrs by MTS assay; assay type: functional; method in brief: as §1
[14] = Selectivity ratio IC50 for HDAC8 to IC50 for HDAC in human HeLa cells nuclear extract; assay type: cell-based; set-up: reference not given here
[15] = test system: Leishmania donovani
[16] = Leishmania donovani, 72 h, read-out: IC50

## C[C@@H]1CC[C@H]2[C@@H](C)C(=O)O[C@@H]3O[C@@]4(C)CC[C@@H]1[C@]32OO4 [ARTEMISININ]
[1]
  IC50: 0.0066 µg/mL (≈ 0.0234 µM)

## CC[C@H]1OC(=O)[C@H](C)C(=O)[C@H](C)[C@@H](O[C@@H]2O[C@H](C)C[C@H](N(C)Cc3ccc(-c4cn(CCCCCCCC(=O)NO)nn4)cc3)[C@H]2O)[C@](C)(OC)C[C@@H](C)C2=NCCN3C(=O)O[C@@]1(C)[C@H]3[C@H]2C
[2]
  IC50: 580 nM
[3]; vero
  selectivity ratio: > 3.6
[4]; Leishmania donovani, 72 h
  IC90: 35.8 µg/mL (≈ 38.2 µM)
[4]; [16]
  IC50: 19.7 µg/mL (≈ 21 µM)
[5]
  Activity: 1.35 µM
[6]
  Activity: 1.64 µM
[7]
  Activity: > 10 µM
[8]; vero
  selectivity ratio: > 3.3
[9]
  IC50: 1.47 µg/mL (≈ 1.57 µM)
[10]
  IC50: 104.2 nM
[11]
  IC50: 1710 nM
[1]
  IC50: 1.32 µg/mL (≈ 1.4 µM)
[12]
  IC50: 40 nM
[13]
  Activity: 3.7 µM

## CC[C@H]1OC(=O)[C@H](C)C(=O)[C@H](C)[C@@H](O[C@@H]2O[C@H](C)C[C@H](N(C)Cc3ccc(-c4cn(CCCCCC(=O)NO)nn4)cc3)[C@H]2O)[C@](C)(OC)C[C@@H](C)C2=NCCN3C(=O)O[C@@]1(C)[C@H]3[C@H]2C
[2]
  IC50: 796 nM
[14]
  Ratio IC50: 102
[3]; vero
  selectivity ratio: > 5.3
[4]
  IC50: Not Active
[5]
  Activity: 1.26 µM
[6]
  Activity: 1.17 µM
[7]
  Activity: > 10 µM
[15]
  IC90: inactive
[8]; vero
  selectivity ratio: > 2.68
[9]
  IC50: 1.79 µg/mL (≈ 1.97 µM)
[10]
  IC50: 7.77 nM
[11]
  IC50: 1180 nM
[1]
  IC50: 0.897 µg/mL (≈ 0.986 µM)
[12]
  IC50: 36 nM
[13]
  Activity: 1.64 µM

## CC[C@H]1OC(=O)[C@H](C)C(=O)[C@H](C)[C@@H](O[C@@H]2O[C@H](C)C[C@H](N(C)Cc3ccc(-c4cn(CCCCCCC(=O)NO)nn4)cc3)[C@H]2O)[C@](C)(OC)C[C@@H](C)C2=NCCN3C(=O)O[C@@]1(C)[C@H]3[C@H]2C
[2]
  IC50: 545 nM
[14]
  Ratio IC50: 529
[3]; vero
  selectivity ratio: > 35
[4]
  IC50: Not Active
[5]
  Activity: 0.75 µM
[6]
  Activity: 0.66 µM
[7]
  Activity: > 10 µM
[15]
  IC90: inactive
[8]; vero
  selectivity ratio: > 36
[9]
  IC50: 0.133 µg/mL (≈ 0.144 µM)
[10]
  IC50: 1.03 nM
[11]
  IC50: 729 nM
[1]
  IC50: 0.137 µg/mL (≈ 0.148 µM)
[12]
  IC50: 10 nM
[13]
  Activity: 0.82 µM

## CC[C@H]1OC(=O)[C@H](C)C(=O)[C@H](C)[C@@H](O[C@@H]2O[C@H](C)C[C@H](N(C)Cc3ccc(-c4cn(CCCCCCCCCC(=O)NO)nn4)cc3)[C@H]2O)[C@](C)(OC)C[C@@H](C)C2=NCCN3C(=O)O[C@@]1(C)[C@H]3[C@H]2C
[2]
  IC50: 4560 nM
[14]
  Ratio IC50: 21.9
[3]; vero
  selectivity ratio: > 4
[4]; Leishmania donovani, 72 h
  IC90: 23.7 µg/mL (≈ 24.5 µM)
[4]; [16]
  IC50: 4.8 µg/mL (≈ 4.97 µM)
[5]
  Activity: 3.68 µM
[6]
  Activity: 2.81 µM
[7]
  Activity: > 10 µM
[8]; vero
  selectivity ratio: > 5.3
[9]
  IC50: 0.897 µg/mL (≈ 0.928 µM)
[10]
  IC50: 208.2 nM
[11]
  IC50: 3200 nM
[1]
  IC50: 1.19 µg/mL (≈ 1.24 µM)
[12]
  IC50: 304 nM
[13]
  Activity: 4.83 µM

## N=C(N)c1ccc(OCCCCCOc2ccc(C(=N)N)cc2)cc1 [PENTAMIDINE]
[4]; Leishmania donovani, 72 h
  IC90: 2.45 µg/mL (≈ 7.2 µM)
[4]; [16]
  IC50: 1.17 µg/mL (≈ 3.44 µM)

## C[C@@H]1[C@H](O)[C@@H](C)/C=C/C=C/C=C/C=C/C=C/C=C/C=C/[C@H](O[C@@H]2O[C@H](C)[C@@H](O)[C@H](N)[C@@H]2O)C[C@@H]2O[C@](O)(C[C@@H](O)C[C@@H](O)[C@H](O)CC[C@@H](O)C[C@@H](O)CC(=O)O[C@H]1C)C[C@H](O)[C@H]2C(=O)O [AMPHOTERICIN B]
[4]; Leishmania donovani, 72 h
  IC90: 0.395 µg/mL (≈ 0.427 µM)
[4]; [16]
  IC50: 0.079 µg/mL (≈ 0.0855 µM)

## CC[C@H]1OC(=O)[C@H](C)C(=O)[C@H](C)[C@@H](O[C@@H]2O[C@H](C)C[C@H](N(C)Cc3ccc(-c4cn(CCCCCCCCC(=O)NO)nn4)cc3)[C@H]2O)[C@](C)(OC)C[C@@H](C)C2=NCCN3C(=O)O[C@@]1(C)[C@H]3[C@H]2C
[2]
  IC50: 2860 nM
[14]
  Ratio IC50: 17.5
[3]; Vero cells
  selectivity ratio: > 3.7
[4]; Leishmania donovani, 72 h
  IC90: 32.3 µg/mL (≈ 33.9 µM)
[4]; [16]
  IC50: 14.9 µg/mL (≈ 15.6 µM)
[5]
  Activity: 2.56 µM
[6]
  Activity: 2.48 µM
[7]
  Activity: > 10 µM
[8]; Vero cells
  selectivity ratio: > 3.5
[9]
  IC50: 1.38 µg/mL (≈ 1.45 µM)
[10]
  IC50: 163.6 nM
[11]
  IC50: 1920 nM
[1]
  IC50: 1.3 µg/mL (≈ 1.36 µM)
[12]
  IC50: 290 nM
[13]
  Activity: 3.89 µM

## O=C(CCCCCCC(=O)Nc1ccccc1)NO [VORINOSTAT]
[4]; Leishmania donovani, 72 h
  IC90: 51.7 µg/mL (≈ 196 µM)
